From ChEMBL document CHEMBL4689842, “EUbOPEN Chemogenomics Library wave 1” (2021)

Key:
HEK-293T = test: Incucyte cell viability with HEK293T; format: toxicity, cell-based; details: human, 10 µM, compound concentration 10 uM; note: filed as whole numbers so only -1 and 0 and 1 occur
U2OS = test: Multiplex assay against U2OS; format: toxicity, cell-based; details: human
In short: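 Per cents of healthy-nucleus cells form the tubulin, mitochondrial-mass and membrane-permeability phenotype values. Live cells were stained at seeding with Hoechst33342, BioTracker Green Microtubule Cytoskeleton Dye, MitoTracker Red and Annexin V Alexa Fluor 680. After compound addition they were imaged on a CQ1 microscope at 37°C and 5% CO2, and CellPathfinder machine-learning gating split them into Hoechst high-intensity objects or normal cells, normal cells into healthy, pyknosed or fragmented nuclei, and pyknosed cells into mitotic or apoptotic.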

[1] = 12 h, 1 µM, compound concentration 1 uM, replicate 1
[2] = 12 h, 1 µM, compound concentration 1 uM, replicate 2
[3] = 12 h, 10 µM, compound concentration 10 uM, replicate 1
[4] = 12 h, 10 µM, compound concentration 10 uM, replicate 2
[5] = 24 h, 1 µM, compound concentration 1 uM, replicate 1
[6] = 24 h, 1 µM, compound concentration 1 uM, replicate 2
[7] = 24 h, 10 µM, compound concentration 10 uM, replicate 1
[8] = 24 h, 10 µM, compound concentration 10 uM, replicate 2

CNC(=O)c1cc(Oc2ccc(NC(=O)Nc3cc(C(C)(C)C)nn3-c3ccc4ncccc4c3)c(F)c2)ccn1 [REBASTINIB]
Growth Rate (HEK-293T; 0 h, replicate number 2, timepoint 0 hours): 0 | Growth Rate (HEK-293T; 6 h, replicate number 1, timepoint 6 hours): 0 | Growth Rate (HEK-293T; 12 h, replicate number 1, timepoint 12 hours): 0 | Growth Rate (HEK-293T; 18 h, replicate number 1, timepoint 18 hours): 0 | Growth Rate (HEK-293T; 24 h, replicate number 1, timepoint 24 hours): 0 | Population Apoptotic (%) (U2OS; [1]): 46% | Population Fragmented Nuclei (%) (U2OS; [1]): 3% | Population Healthy Nuclei (%) (U2OS; [1]): 88% | Population Hoechst High Intensity Objects (%) (U2OS; [1]): 3% | Population Membrane Permeable-Phenotype (%) (U2OS; [1]): 16% | Population Mitochondria Different-Phenotype (%) (U2OS; [1]): 15% | Population Mitotic Cells (%) (U2OS; [1]): 53% | Population Normal (%) (U2OS; [1]): 96% | Population Pyknosed Nuclei (%) (U2OS; [1]): 7% | Population Tubulin-Different-Phenotype (%) (U2OS; [1]): 13% | Total Cell Count (U2OS; [1]): 164 | Population Apoptotic (%) (U2OS; [2]): 0% | Population Fragmented Nuclei (%) (U2OS; [2]): 10% | Population Healthy Nuclei (%) (U2OS; [2]): 87% | Population Hoechst High Intensity Objects (%) (U2OS; [2]): 7% | Population Membrane Permeable-Phenotype (%) (U2OS; [2]): 17% | Population Mitochondria Different-Phenotype (%) (U2OS; [2]): 31% | Population Mitotic Cells (%) (U2OS; [2]): 100% | Population Normal (%) (U2OS; [2]): 92% | Population Pyknosed Nuclei (%) (U2OS; [2]): 1% | Population Tubulin-Different-Phenotype (%) (U2OS; [2]): 35% | Total Cell Count (U2OS; [2]): 113 | Population Apoptotic (%) (U2OS; [3]): 50% | Population Fragmented Nuclei (%) (U2OS; [3]): 16% | Population Healthy Nuclei (%) (U2OS; [3]): 63% | Population Hoechst High Intensity Objects (%) (U2OS; [3]): 6% | Population Membrane Permeable-Phenotype (%) (U2OS; [3]): 30% | Population Mitochondria Different-Phenotype (%) (U2OS; [3]): 54% | Population Mitotic Cells (%) (U2OS; [3]): 50% | Population Normal (%) (U2OS; [3]): 93% | Population Pyknosed Nuclei (%) (U2OS; [3]): 20% | Population Tubulin-Different-Phenotype (%) (U2OS; [3]): 96% | Total Cell Count (U2OS; [3]): 196 | Population Apoptotic (%) (U2OS; [4]): 46% | Population Fragmented Nuclei (%) (U2OS; [4]): 8% | Population Healthy Nuclei (%) (U2OS; [4]): 72% | Population Hoechst High Intensity Objects (%) (U2OS; [4]): 11% | Population Membrane Permeable-Phenotype (%) (U2OS; [4]): 18% | Population Mitochondria Different-Phenotype (%) (U2OS; [4]): 52% | Population Mitotic Cells (%) (U2OS; [4]): 53% | Population Normal (%) (U2OS; [4]): 88% | Population Pyknosed Nuclei (%) (U2OS; [4]): 18% | Population Tubulin-Different-Phenotype (%) (U2OS; [4]): 98% | Total Cell Count (U2OS; [4]): 111 | Population Apoptotic (%) (U2OS; [5]): 25% | Population Fragmented Nuclei (%) (U2OS; [5]): 6% | Population Healthy Nuclei (%) (U2OS; [5]): 84% | Population Hoechst High Intensity Objects (%) (U2OS; [5]): 2% | Population Membrane Permeable-Phenotype (%) (U2OS; [5]): 12% | Population Mitochondria Different-Phenotype (%) (U2OS; [5]): 28% | Population Mitotic Cells (%) (U2OS; [5]): 75% | Population Normal (%) (U2OS; [5]): 97% | Population Pyknosed Nuclei (%) (U2OS; [5]): 9% | Population Tubulin-Different-Phenotype (%) (U2OS; [5]): 13% | Total Cell Count (U2OS; [5]): 218 | Population Apoptotic (%) (U2OS; [6]): 44% | Population Fragmented Nuclei (%) (U2OS; [6]): 13% | Population Healthy Nuclei (%) (U2OS; [6]): 79% | Population Hoechst High Intensity Objects (%) (U2OS; [6]): 13% | Population Membrane Permeable-Phenotype (%) (U2OS; [6]): 14% | Population Mitochondria Different-Phenotype (%) (U2OS; [6]): 26% | Population Mitotic Cells (%) (U2OS; [6]): 55% | Population Normal (%) (U2OS; [6]): 86% | Population Pyknosed Nuclei (%) (U2OS; [6]): 7% | Population Tubulin-Different-Phenotype (%) (U2OS; [6]): 35% | Total Cell Count (U2OS; [6]): 126 | Population Apoptotic (%) (U2OS; [7]): 75% | Population Fragmented Nuclei (%) (U2OS; [7]): 17% | Population Healthy Nuclei (%) (U2OS; [7]): 50% | Population Hoechst High Intensity Objects (%) (U2OS; [7]): 18% | Population Membrane Permeable-Phenotype (%) (U2OS; [7]): 33% | Population Mitochondria Different-Phenotype (%) (U2OS; [7]): 91% | Population Mitotic Cells (%) (U2OS; [7]): 24% | Population Normal (%) (U2OS; [7]): 81% | Population Pyknosed Nuclei (%) (U2OS; [7]): 31% | Population Tubulin-Different-Phenotype (%) (U2OS; [7]): 94% | Total Cell Count (U2OS; [7]): 227 | Population Apoptotic (%) (U2OS; [8]): 64% | Population Fragmented Nuclei (%) (U2OS; [8]): 15% | Population Healthy Nuclei (%) (U2OS; [8]): 59% | Population Hoechst High Intensity Objects (%) (U2OS; [8]): 17% | Population Membrane Permeable-Phenotype (%) (U2OS; [8]): 30% | Population Mitochondria Different-Phenotype (%) (U2OS; [8]): 87% | Population Mitotic Cells (%) (U2OS; [8]): 35% | Population Normal (%) (U2OS; [8]): 82% | Population Pyknosed Nuclei (%) (U2OS; [8]): 25% | Population Tubulin-Different-Phenotype (%) (U2OS; [8]): 97% | Total Cell Count (U2OS; [8]): 141
